Experimental data from ChEMBL document CHEMBL4414639, “Synthesis, Pharmacological Characterization, and Structure-Activity Relationships of Noncanonical Selective Agonists for α7 nAChRs” (J Med Chem, 2019).
Active and inactive are the calls of the source. No cut-off for these calls is given here.

How the values were obtained:
[1] = target: T1, 5-hydroxytryptamine receptor 3A (Homo sapiens) (UniProt P46098); assay: Antagonist activity at 5HT3A (unknown origin) transfected in HEK cells assessed as decrease in agonist-induced intracellular calcium release incubated for 30 mins by FRET assay; format: cell-based
T1 sequence (whole entry): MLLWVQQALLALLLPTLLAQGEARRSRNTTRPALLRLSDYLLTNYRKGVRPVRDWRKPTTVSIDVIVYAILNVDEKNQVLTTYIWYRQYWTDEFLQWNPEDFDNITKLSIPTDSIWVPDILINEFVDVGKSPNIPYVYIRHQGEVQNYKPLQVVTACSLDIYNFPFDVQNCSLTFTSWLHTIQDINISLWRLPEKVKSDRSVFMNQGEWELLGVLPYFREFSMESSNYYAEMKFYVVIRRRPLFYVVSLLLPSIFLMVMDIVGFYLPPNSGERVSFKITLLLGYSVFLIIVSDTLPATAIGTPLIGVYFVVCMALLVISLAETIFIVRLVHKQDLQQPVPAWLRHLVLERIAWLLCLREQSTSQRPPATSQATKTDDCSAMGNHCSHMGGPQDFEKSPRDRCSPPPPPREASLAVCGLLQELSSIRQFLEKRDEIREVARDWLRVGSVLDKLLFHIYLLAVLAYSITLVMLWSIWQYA
In short: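 CNiFER HEK cell monolayers stably expressing the receptor. Test compound at three concentrations in aCSF, preincubated 30 min at 37 °C, 6% CO2, before agonist addition: epibatidine for α4β2, 5-HT for 5-HT3A. TN-XXL FRET ratio (527/485 nm) read over 120 s at 37 °C, agonist injected at 30 s, triplicate wells. Agonist EC50 shifts fitted. KA computed as [A]/(DR−1) (competitive) or [A]/(Δmax/Δ−1) (noncompetitive). At least three independent experiments. α4β2 stoichiometry not distinguished.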

[2] = target: T2, Neuronal acetylcholine receptor subunit alpha-7 (Homo sapiens, UniProt P36544); assay: Agonist activity at human alpha7 nAChR transfected in HEK cells assessed as increase in intracellular calcium release incubated for 30 mins in presence of PNU-120596 by FRET assay; format: cell-based
In short: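 HEK cell line stably expressing α7 nAChR and the CNiFER (TN-XXL) biosensor, grown in DMEM + 10% FBS, 1% glutamine, 37 °C, 6% CO2. Cells preincubated 30 min at 37 °C in aCSF containing 10 μM PNU-120596 (final). Agonist injected at 30 s. FRET ratio (527/485 nm) followed over 120 s at 37 °C, triplicate wells. EC50 from variable-slope sigmoidal fit of mean peak ratios, normalized to the 316 μM response.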

[3] = target: T3, Neuronal acetylcholine receptor; alpha4/beta2 (Homo sapiens) (UniProt P17787+P43681); assay: Antagonist activity at alpha4beta2 nAChR (unknown origin) transfected in HEK cells assessed as decrease in epibatidine-induced intracellular calcium release incubated for 30 mins by FRET assay
[4] = target: T2, Neuronal acetylcholine receptor subunit alpha-7; assay: Agonist activity at human alpha7 nAChR expressed in Xenopus laevis oocytes assessed as increase in channel currents at 30 uM at -60 mV holding potential by two electrode voltage clamp assay; format: cell-based
In short: (§1)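 Oocytes expressing human α7 nAChR (with human RIC-3 cDNA available), clamped at -60 mV in Ringer's pH 7.2 with 1 µM atropine, 2 mL/min flow. Drug applied 12 s, 211 s washout. Responses normalized to mean of two 60 µM ACh precontrol responses per oocyte. Data from six cells. Concentration-response data fit to the Hill equation. Sequence included 30 µM test compound, then 60 µM ACh, then 10 µM PNU-120596.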

[5] = target: T2, Neuronal acetylcholine receptor subunit alpha-7; assay: Agonist activity at human alpha7 nAChR expressed in Xenopus laevis oocytes assessed as increase in channel currents at -60 mV holding potential by two electrode voltage clamp assay relative Ach; format: cell-based; in short: as §1
[6] = target: T2, Neuronal acetylcholine receptor subunit alpha-7; assay: Inhibition of human alpha7 nAChR expressed in Xenopus laevis oocytes assessed as decrease in ACh-induced channel currents at -60 mV holding potential by two electrode voltage clamp assay; format: cell-based
In short: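 Human α7 nAChR in oocytes under two-electrode voltage clamp at -60 mV, Ringer's pH 7.2, 2 mL/min. Test compound applied 12 s with 211 s washout, then 60 µM ACh applied. ACh response normalized to the mean of two ACh precontrols per oocyte. Inhibition concentration-response curves from six cells, Hill equation fit.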

Mus musculus [7] = species on record: Mus musculus; assay: Agonist activity at mouse alpha1beta1epsilondelta nAChR expressed in Xenopus laevis oocytes assessed as increase in channel currents at 30 uM at -60 mV holding potential by two electrode voltage clamp assay; format: cell-based
In short: (§2)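 Two-electrode voltage clamp on oocytes at -60 mV in Ringer's (115 mM NaCl, 2.5 mM KCl, 1.8 mM CaCl2, 10 mM HEPES, 1 µM atropine, pH 7.2), 4 mL/min flow. Test compound applied 6 s, then 271 s washout. Normalized to mean of two ACh precontrols: 30 µM for α1β1εδ, 100 µM for α3β4, 100 µM for LS α4β2, 10 µM for HS α4β2.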

[8] = target: T4, Neuronal acetylcholine receptor; alpha3/beta4 (Homo sapiens) (UniProt P30926+P32297); assay: Agonist activity at human alpha3beta4 nAChR expressed in Xenopus laevis oocytes assessed as increase in channel currents at 30 uM at -60 mV holding potential by two electrode voltage clamp assay; format: cell-based; in short: as §2
[9] = target: T3, Neuronal acetylcholine receptor; alpha4/beta2 (Homo sapiens); assay: Agonist activity at human (alpha4)2 (beta2)3 nAChR expressed in Xenopus laevis oocytes assessed as increase in channel currents at 30 uM at -60 mV holding potential by two electrode voltage clamp assay; format: cell-based; in short: as §2
[10] = target: T3, Neuronal acetylcholine receptor; alpha4/beta2 (Homo sapiens); assay: Agonist activity at human (alpha4)3 (beta2)2 nAChR expressed in Xenopus laevis oocytes assessed as increase in channel currents at 30 uM at -60 mV holding potential by two electrode voltage clamp assay; format: cell-based; in short: as §2
Mus musculus [11] = species on record: Mus musculus; assay: Inhibition of mouse alpha1beta1epsilondelta nAChR expressed in Xenopus laevis oocytes assessed as increase in channel currents at 30 uM at -60 mV holding potential by two electrode voltage clamp assay; format: cell-based
[12] = target: T4, Neuronal acetylcholine receptor; alpha3/beta4 (Homo sapiens); assay: Inhibition of human alpha3beta4 nAChR expressed in Xenopus laevis oocytes assessed as increase in channel currents at 30 uM at -60 mV holding potential by two electrode voltage clamp assay; format: cell-based
[13] = target: T3, Neuronal acetylcholine receptor; alpha4/beta2 (Homo sapiens); assay: Inhibition of human (alpha4)2 (beta2)3 nAChR expressed in Xenopus laevis oocytes assessed as increase in channel currents at 30 uM at -60 mV holding potential by two electrode voltage clamp assay; format: cell-based
[14] = target: T3, Neuronal acetylcholine receptor; alpha4/beta2 (Homo sapiens); assay: Inhibition of human (alpha4)3 (beta2)2 nAChR expressed in Xenopus laevis oocytes assessed as increase in channel currents at 30 uM at -60 mV holding potential by two electrode voltage clamp assay; format: cell-based
[15] = target: T2, Neuronal acetylcholine receptor subunit alpha-7; assay: Agonist activity at human alpha7 nAChR expressed in Xenopus laevis oocytes assessed as increase in channel currents at 30 uM at -60 mV holding potential in presence of 10 uM PNU-120596 by two electrode voltage clamp assay; format: cell-based; in short: as §1
[16] = target: T2, Neuronal acetylcholine receptor subunit alpha-7; assay: Agonist activity at human alpha7 nAChR expressed in Xenopus laevis oocytes assessed as increase in channel currents at 30 uM at -60 mV holding potential followed washout for 211 sec and then 60 uM of Ach was applied by two electrode voltage clamp assay

T2 sequence (P36544 whole entry): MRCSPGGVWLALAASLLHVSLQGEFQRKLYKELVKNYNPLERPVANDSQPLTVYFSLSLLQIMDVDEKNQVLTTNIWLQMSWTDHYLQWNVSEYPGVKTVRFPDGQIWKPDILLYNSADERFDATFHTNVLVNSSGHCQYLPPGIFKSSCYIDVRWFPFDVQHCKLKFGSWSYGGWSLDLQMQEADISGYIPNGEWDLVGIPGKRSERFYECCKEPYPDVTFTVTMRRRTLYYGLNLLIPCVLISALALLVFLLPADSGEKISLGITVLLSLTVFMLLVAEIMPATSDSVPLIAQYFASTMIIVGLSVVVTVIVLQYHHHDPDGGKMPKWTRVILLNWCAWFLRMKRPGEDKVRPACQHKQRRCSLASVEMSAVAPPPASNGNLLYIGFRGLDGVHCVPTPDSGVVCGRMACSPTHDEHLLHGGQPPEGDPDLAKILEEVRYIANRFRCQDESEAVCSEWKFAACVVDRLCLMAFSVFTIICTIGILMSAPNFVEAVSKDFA

## CC(C)Oc1ccccc1-c1cc(N(Cc2ccccn2)Cc2ccccn2)nc(N)n1
[1]
  Ka: > 10 µM
[2]
  EC50: 890 nM
[3]
  Ka: 1.5 µM

## FC(F)(F)c1nc(-c2ccsc2)cc(N(Cc2ccccn2)Cc2ccccn2)n1
[1]
  Ka: 3.6 µM
[2]
  EC50: 2500 nM
[3]
  Ka: 0.96 µM

## Nc1nc(-c2ccccc2Cl)cc(N(Cc2ccccn2)Cc2ccccn2)n1
[1]
  Ka: > 10 µM
[2]
  EC50: 160 nM
[3]
  Ka: 3.4 µM

## c1ccc(CN(Cc2ccccn2)c2cc(N3CCOCC3)ncn2)nc1
[1]
  Ka: > 10 µM
[2]
  EC50: > 13300 nM
[3]
  Ka: > 10 µM

## COc1ccccc1-c1cc(N(Cc2ccccn2)Cc2ccccn2)nc(SC)n1
[1]
  Ka: 2.8 µM
[2]
  EC50: 110 nM
[3]
  Ka: 1.1 µM

## Fc1ccccc1-c1cc(N(Cc2ccccn2)Cc2ccccn2)ncn1
[1]
  Ka: 8.4 µM
[2]
  EC50: 360 nM
[3]
  Ka: 5.6 µM

## COc1ccccc1-c1cc(N(Cc2ccccn2)Cc2ccccn2)nc([S+](C)[O-])n1 (configuration not stated)
[1]
  Ka: > 10 µM
[2]
  EC50: 920 nM
[3]
  Ka: > 10 µM

## COc1ccccc1-c1cc(N(Cc2ccccc2)Cc2ccccn2)nc(N)n1
[1]
  Ka: 4.1 µM
[2]
  EC50: > 13300 nM
[3]
  Ka: 1.3 µM

## c1ccc(CN(Cc2ccccn2)c2cc(-c3ccsc3)ncn2)nc1
[1]
  Ka: > 10 µM
[2]
  EC50: 2100 nM
[3]
  Ka: > 10 µM

## CC(C)COc1ccccc1-c1cc(N(Cc2ccccn2)Cc2ccccn2)nc(N)n1
[1]
  Ka: 5.5 µM
[2]
  EC50: 1600 nM
[3]
  Ka: 1.3 µM

## COc1ccccc1-c1cc(N(Cc2ccccn2)Cc2ccccn2)ncn1
[1]
  Ka: > 10 µM
[2]
  EC50: 140 nM
[4]
  Activity: Active
[5]
  EC50: 3350 nM
  Imax: 0.89
[6]
  IC50: 3500 nM
Mus musculus [7]
  Activity: inactive
[8]
  Activity: inactive
[9]
  Activity: inactive
[10]
  Activity: inactive
Mus musculus [11]
  inhibition activity (active/inactive): Active
[12]
  inhibition: Active
[13]
  inhibition: inactive
[14]
  inhibition: inactive
[15]
  Activity: Active
[3]
  Ka: 7.9 µM
[16]
  Activity: inactive

## COc1cccc(OC)c1-c1cc(N(Cc2ccccn2)Cc2ccccn2)nc(N)n1
[1]
  Ka: > 10 µM
[2]
  EC50: 5400 nM
[3]
  Ka: 7.1 µM

## CSc1ccccc1-c1cc(N(Cc2ccccn2)Cc2ccccn2)nc(N)n1
[1]
  Ka: > 10 µM
[2]
  EC50: 240 nM
[3]
  Ka: 4.3 µM

## COc1ccccc1-c1cc(N(Cc2ccccn2)Cc2ccccn2)nc(S(C)(=O)=O)n1
[1]
  Ka: > 10 µM
[2]
  EC50: 690 nM
[3]
  Ka: 7.2 µM

## COc1ccccc1-c1cc(N(Cc2ccccn2)Cc2ccccn2)nc(C(F)(F)F)n1
[1]
  Ka: 3.7 µM
[2]
  EC50: 530 nM
[3]
  Ka: 1.7 µM

## COc1ncccc1-c1cc(N(Cc2ccccn2)Cc2ccccn2)nc(N)n1
[1]
  Ka: > 10 µM
[2]
  EC50: 230 nM
[3]
  Ka: > 10 µM

## COc1ccc(-c2cc(N(Cc3ccccn3)Cc3ccccn3)ncn2)c(F)c1
[1]
  Ka: 5.4 µM
[2]
  EC50: 69 nM
[4]
  Activity: Active
[5]
  EC50: 600 nM
  Imax: 0.53
[6]
  IC50: 1300 nM
Mus musculus [7]
  Activity: inactive
[8]
  Activity: inactive
[9]
  Activity: inactive
[10]
  Activity: inactive
Mus musculus [11]
  inhibition activity (active/inactive): Active
[12]
  inhibition: Active
[13]
  inhibition: inactive
[14]
  inhibition: inactive
[15]
  Activity: Active
[3]
  Ka: 3 µM
[16]
  Activity: inactive

## CSc1nc(-c2ccsc2)cc(N(Cc2ccccn2)Cc2ccccn2)n1
[1]
  Ka: 2.2 µM
[2]
  EC50: 1800 nM
[3]
  Ka: 3.4 µM

## COc1ccc(-c2cc(N(Cc3ccccn3)Cc3ccccn3)nc(N)n2)c(F)c1
[1]
  Ka: 5.3 µM
[2]
  EC50: 30 nM
[4]
  Activity: Active
[5]
  EC50: 110 nM
  Imax: 0.84
[6]
  IC50: 470 nM
Mus musculus [7]
  Activity: inactive
[8]
  Activity: inactive
[9]
  Activity: inactive
[10]
  Activity: inactive
Mus musculus [11]
  inhibition activity (active/inactive): Active
[12]
  inhibition: Active
[13]
  inhibition: inactive
[14]
  inhibition: inactive
[15]
  Activity: Active
[3]
  Ka: 3.2 µM
[16]
  Activity: inactive

## COc1cc(F)ccc1-c1cc(N(Cc2ccccn2)Cc2ccccn2)nc(N)n1
[1]
  Ka: > 10 µM
[2]
  EC50: 120 nM
[3]
  Ka: 4.8 µM
